Reference: paper PMC2112435 (The Journal of Cell Biology, 1983)

Tests used:
[1] = system: polymorphonuclear leukocytes (PMNs); assay: 125I-BSA uptake and release of TCA-precipitable BSA by PMNs; format: cell-based, rabbit; details: for k2, rate constant of further processing / k3, rate constant of release of intact material / k3/k2 + k3 / Rate constant for depletion of Ap: Table I
How it was run: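 Rabbit PMNs in HBSS with 2.4 mg/ml HEPES, 3.3×10^6 cells/ml, settled 15 min at 23°C as a monolayer. Incubated 30 min at 37°C with ¹²⁵I-BSA (6.5 μCi/ml), 1% unlabeled BSA and 2×10^-8 M unlabeled FNLLP to stimulate pinocytosis. Washed 10 min at 4°C, then held in fresh HBSS at 37°C or 4°C for varied times. Medium assayed for TCA-precipitable counts. k3 (release) and k2 (digestion/storage) taken from a kinetic pinosome model.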

[2] = system: polymorphonuclear leukocytes (PMNs); assay: 3H-FNLLP peptide uptake and release by PMN monolayers; format: cell-based, rabbit
[3] = system: polymorphonuclear leukocytes (PMNs); details: chemotactic peptide taken up by PMNs; cited from earlier work
[4] = Table I line 2, 2 x 10-0 M/L as printed
[5] = Table I line 4, 2 X 10^-5 M/L as printed (second time)

Substance: BSA: bovine serum albumin (fatty-acid-free), iodinated by the chloramine-T method, pinocytic marker
- k2, rate constant of further processing ([1]; BSA 1.5 X 101 cpm/L as printed): 0.080 min⁻¹
- k3, rate constant of release of intact material ([1]; BSA 1.5 X 101 cpm/L as printed): 0,103 min-1
- k3/k2 + k3 ([1]; BSA 1.5 X 101 cpm/L as printed): 0.56
- k2, rate constant of further processing ([1]; BSA 3.7 X 109 cpm/L): 0,076 min-1
- k3, rate constant of release of intact material ([1]; BSA 3.7 X 109 cpm/L): 0.108 min⁻¹
- k3/k2 + k3 ([1]; BSA 3.7 X 109 cpm/L): 0.59
- Rate constant for depletion of Ap ([1]; BSA concentration 1.5 X 101 cpm/L as printed): 0.182 min⁻¹
- Rate constant for depletion of Ap ([1]; BSA concentration 3.7 X 109 cpm/L): 0.182 min⁻¹
- rate constant of release of TCA-precipitable BSA ([1]; as Fig. 4, release at 37C): 0.182 min⁻¹
- half-life of release of intact material ([1]; uptake primarily via bulk-fluid-phase): ~4 min

Substance: N-formyinorleucylleucylphenylalanme [FNLLP]
- rate constant of filling the reversible pinocytic pool ([2]; 2 x 10^-8 M 3H-FNLLP, 37C (Fig. 10)): 0.165 min⁻¹
- k2, rate constant of further processing (digestion or storage) ([2]; Table I line 1, 2 X 10^-5 M/L): 0.097 min⁻¹
- k3, rate constant of release of intact peptide ([2]; Table I line 1, 2 X 10^-5 M/L): 0.101 min⁻¹
- k3/k2 + k3 ([2]; Table I line 1, 2 X 10^-5 M/L): 0.51
- k3, rate constant of release of intact peptide [2, 4]: 0.095 min⁻¹
- k3/k2 + k3 [2, 4]: 0.50
- k2, rate constant of further processing (digestion or storage) ([2]; Table I line 3, 2 X 10^-7 M/L): 0.117 min⁻¹
- k3, rate constant of release of intact peptide ([2]; Table I line 3, 2 X 10^-7 M/L): 0.081 min⁻¹
- k3/k2 + k3 ([2]; Table I line 3, 2 X 10^-7 M/L): 0.41
- k2, rate constant of further processing (digestion or storage) [2, 5]: 0.131 min⁻¹
- k3, rate constant of release of intact peptide [2, 5]: 0.067 min⁻¹
- k3/k2 + k3 [2, 5]: 0.34
- k2, rate constant of further processing (digestion or storage) ([2]; Table I line 5, 2 X 10^-9 M/L): 0,128 min-1
- k3, rate constant of release of intact peptide ([2]; Table I line 5, 2 X 10^-9 M/L): 0,070 min-1
- k3/k2 + k3 ([2]; Table I line 5, 2 X 10^-9 M/L): 0.35
- probability that pinocytosed material will be released intact, ratio k3/(k2 + k3) ([2]; estimate from Table I): approximately 0.5
- t1/2 of release of accumulated peptide as intact peptide ([2]; inhibitor cocktail (5 mM 2-deoxy-D-glucose, 1 mM sodium fluoride, 0.3 M sucrose, glucose-free HBSS), 37C, 2 x 10^-8 M 3H-FNLLP): 4 min
- time at which the amount of peptide accumulated reaches a plateau ([2]; inhibitor cocktail, 2 x 10^-8 M 3H-FNLLP, 37C (Fig. 5)): ~ 15 min
- rate constant of release of intact peptide ([2]; inhibitor cocktail, 37C, 2 x 10^-8 M 3H-FNLLP): 0.173 min⁻¹
- t1/2 of release as digested peptide [3]: 23 min
